In ChEMBL document CHEMBL4825700, “A comprehensive assessment of a new series of 5',6'-difluorobenzotriazole-acrylonitrile derivatives as microtubule targeting agents (MTAs)” (Eur J Med Chem, 2021):
The source made the active and inactive calls.

Key:
HeLa [1] = test: Induction of cell cycle arrest in human HeLa cells assessed as accumulation of cells at S phase at 10 uM incubated for 48 hrs by 7-AAD staining based flow cytometry analysis (reference value: 5%); type: functional
Outline: (§1)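 HeLa seeded at 50% confluence, treated after 24 h with 5 or 10 µM for 24 or 48 h. Adherent plus floating cells fixed in ice-cold 70% ethanol overnight at -20 °C, stained with 7-AAD 20 min at room temperature; 20000 events per sample by flow cytometry; phase percentages compared with control.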

HeLa [2] = test: Induction of cell cycle arrest in human HeLa cells assessed as accumulation of cells at G2/M phase at 5 uM incubated for 48 hrs by 7-AAD staining based flow cytometry analysis (reference value: 30%); type: functional; outline: as §1
HeLa [3] = test: Induction of cell cycle arrest in human HeLa cells assessed as accumulation of cells at G2/M phase at 5 uM incubated for 24 hrs by 7-AAD staining based flow cytometry analysis (reference value: 30%); type: functional; outline: as §1
HeLa [4] = test: Induction of cell cycle arrest in human HeLa cells assessed as accumulation of cells at G0/G1 phase at 10 uM incubated for 24 hrs by 7-AAD staining based flow cytometry analysis (reference value: 65%); type: functional; outline: as §1
A704 = test: Antiproliferative activity against human A704 cells assessed as reduction in cell growth at 4 to 16 uM incubated for 48 to 72 hrs in presence of extrusion-pump inhibitor, SS26 by CellTox based fluorescence analysis; type: functional; conditions: dose 4-16 µM, time 48-72 hrs
Outline: (§2)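 A498, A-704, A549 and HT1197 cells (DMEM high glucose, 10% FBS, 37 °C, 5% CO2) plated 500/well with SiR-DNA 0.5 µM and CellTox Green 0.8x, treated next day at 1, 2, 4, 8, 16 µM alone or with EPI SS26 at fixed 1 µM, 0.3% DMSO. Nuclei and dead cells imaged at 0, 24, 48, 72 h; percentage growth calculated; three technical replicates.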

[5] = test system: Panel CNS (Carcinoma cell lines); test: Antiproliferative activity against human CNS cancer cells assessed as lethality measured after 24 to 48 hrs by XTT assay; type: functional; conditions: time 24-48 hrs
Outline: (§3)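 NCI60 screen run by the NCI Developmental Therapeutics Program. A single 10 µM dose was first tested across the full 60-cell-line panel. Compounds meeting the inhibition selection criteria were then retested at five 10-fold dilutions from 100 µM to 0.01 µM. GI50, TGI and LC50 were reported as molar concentrations for each tumour-type group.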

[6] = Antiproliferative against human breast cancer cells assessed as reduction in cell growth incubated for 24 to 48 hrs by XTT assay; type: functional, Panel breast (Carcinoma cell lines); conditions: Breast carcinoma cell, time 24-48 hrs
Outline: (§4)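 NCI60 panel screen by the NCI Developmental Therapeutics Program: single dose of 10 µM first; compounds meeting inhibition criteria retested at five 10-fold dilutions, 100 µM to 0.01 µM; GI50, TGI and LC50 derived.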

A549 = test: Antiproliferative activity against human A549 cells assessed as reduction in cell growth at 4 to 16 uM incubated for 72 hrs in presence of extrusion-pump inhibitor, SS26 by CellTox based fluorescence analysis; type: functional; conditions: dose 4-16 µM; outline: as §2
[7] = Antiproliferative against human ovarian cancer cells assessed as reduction in cell growth incubated for 24 to 48 hrs by XTT assay; type: functional, Panel ovarian (Carcinoma cell lines); conditions: Ovarian carcinoma cell, time 24-48 hrs; outline: as §4
Sus scrofa [8] = organism: Sus scrofa; test: Displacement of colchicine from pig tubulin assessed as reduction in colchicine effectiveness on tubulin assembly measured every 20 secs for 30 mins by fluorescence based analysis
HeLa [9] = test: Induction of cell cycle arrest in human HeLa cells assessed as accumulation of cells at S phase at 5 uM incubated for 48 hrs by 7-AAD staining based flow cytometry analysis (reference value: 5%); type: functional; outline: as §1
HeLa [10] = test: Induction of cell cycle arrest in human HeLa cells assessed as accumulation of cells at S phase at 10 uM incubated for 24 hrs by 7-AAD staining based flow cytometry analysis (reference value: 5%); type: functional; outline: as §1
[11] = Antiproliferative activity against human leukemia cells assessed as reduction in cell viability measured after 24 to 48 hrs by XTT assay; type: functional; conditions: Panel leukemia (Carcinoma cell lines), time 24-48 hrs; for CC50: read-out: LC50 (the source's name)
[12] = Antiproliferative activity against human colon cancer cells assessed as reduction in cell viability measured after 24 to 48 hrs by XTT assay; type: functional, Panel colon (Carcinoma cell lines); conditions: Colon carcinoma cell, time 24-48 hrs
Tubulin (Homo sapiens) [13] = target: T1, Tubulin (Homo sapiens) (UniProt P68371+Q9H4B7+P0DPH7+P68366+Q13509+Q71U36+P04350+Q3ZCM7+P07437+P68363+Q9BQE3+Q6PEY2+Q13885+Q9BVA1+Q9BUF5); test: Disruption of microtubules in human HeLa cells assessed as beta-tubulin disassembly at 50 to 500 nM incubated for 24 hrs by high-content confocal microscopy; type: cell-based; conditions: dose 50-500 nM
Outline: (§5)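 HeLa treated 24 h at 10, 25, 50, 100 and 500 nM, stained for β-tubulin and nuclei (DAPI), imaged by high-content confocal microscopy; tubulin disassembly and cell dimension compared with controls.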

HeLa [14] = test: Induction of cell cycle arrest in human HeLa cells assessed as accumulation of cells at G0/G1 phase at 10 uM incubated for 48 hrs by 7-AAD staining based flow cytometry analysis (reference value: 65%); type: functional; outline: as §1
HeLa [15] = test: Induction of cell cycle arrest in human HeLa cells assessed as accumulation of cells at G2/M phase at 10 uM incubated for 24 hrs by 7-AAD staining based flow cytometry analysis (reference value: 30%); type: functional; outline: as §1
[16] = test system: Panel CNS (Carcinoma cell lines); test: Antiproliferative activity against human CNS cancer cells assessed as reduction in cell viability measured after 24 to 48 hrs by XTT assay; type: functional; conditions: time 24-48 hrs; for CC50: read-out: LC50 (the source's name)
A498 = test: Antiproliferative activity against human A498 cells assessed as reduction in cell growth at 4 to 16 uM incubated for 72 hrs in presence of extrusion-pump inhibitor, SS26 by CellTox based fluorescence analysis; type: functional; conditions: dose 4-16 µM; outline: as §2
HeLa [17] = test: Induction of incomplete cytokinesis with increased cell dimension in human HeLa cells at 0.3 uM measured after 48 hrs by fluorescence microscopy; type: functional, cell-based
HeLa [18] = test: Induction of cell cycle arrest in human HeLa cells assessed as accumulation of cells at G2/M phase at 10 uM incubated for 48 hrs by 7-AAD staining based flow cytometry analysis (reference value: 30%); type: functional; outline: as §1
[19] = Antiproliferative activity against human NSC lung cancer cells assessed as reduction in cell viability measured after 24 to 48 hrs by XTT assay; type: functional; conditions: Non-small cell lung cancer cell line, time 24-48 hrs; for CC50: read-out: LC50 (the source's name)
HeLa [20] = test: Induction of cell cycle arrest in human HeLa cells assessed as accumulation of cells at S phase at 5 uM incubated for 24 hrs by 7-AAD staining based flow cytometry analysis (reference value: 5%); type: functional; outline: as §1
[21] = Antiproliferative against human prostate cancer cells assessed as reduction in cell growth incubated for 24 to 48 hrs by XTT assay; type: functional; conditions: Panel prostate (Carcinoma cell lines), time 24-48 hrs; outline: as §4
Tubulin (Homo sapiens) [22] = target: T1, Tubulin (Homo sapiens); test: Disruption of microtubules in human HeLa cells assessed as increase in cytoplasmic dimensions at 50 nM incubated for 24 hrs by high-content confocal microscopy relative to control; type: cell-based; outline: as §5
[23] = Antiproliferative against human melanoma cells assessed as reduction in cell growth incubated for 24 to 48 hrs by XTT assay; type: functional; conditions: Panel melanoma (Carcinoma cell lines), time 24-48 hrs; for CC50: read-out: LC50 (the source's name); outline: as §4
NCI-H522 = test: Antiproliferative activity against human NCI-H522 cells assessed as reduction in cell growth at […] measured after 24 to 48 hrs by XTT assay; type: functional; conditions: time 24-48 hrs, read-out: GI; outline: as §4
HT1197 = test: Antiproliferative activity against human HT1197 cells assessed as reduction in cell growth at 4 to 16 uM incubated for 72 hrs in presence of extrusion-pump inhibitor, SS26 by CellTox based fluorescence analysis; type: functional; conditions: dose 4-16 µM; outline: as §2
Sus scrofa [24] = organism: Sus scrofa; test: Inhibition of pig tubulin polymerization measuring every 20 sec for 30 mins by fluorescence based analysis
[25] = test system: Panel NCI-60 (60 carcinoma cell lines); test: Antiproliferative against human NCI-60 cells assessed as reduction in cell growth incubated for 24 to 48 hrs by XTT assay; type: functional; conditions: time 24-48 hrs; outline: as §4
HeLa [26] = test: Induction of cell cycle arrest in human HeLa cells assessed as accumulation of cells at G0/G1 phase at 5 uM incubated for 48 hrs by 7-AAD staining based flow cytometry analysis (reference value: 65%); type: functional; outline: as §1
HeLa [27] = test: Induction of cell cycle arrest in human HeLa cells assessed as accumulation of cells at G0/G1 phase at 5 uM incubated for 24 hrs by 7-AAD staining based flow cytometry analysis (reference value: 65%); type: functional; outline: as §1
[28] = Antiproliferative against human renal cancer cells assessed as reduction in cell growth incubated for 24 to 48 hrs by XTT assay; type: functional; conditions: Panel renal (Carcinoma cell lines), time 24-48 hrs; outline: as §4
U-251 = test: Antiproliferative activity against human U-251 cells assessed as lethality measured after 24 to 48 hrs by XTT assay; type: functional; conditions: time 24-48 hrs; outline: as §3
HeLa [29] = test: Antiproliferative activity against human HeLa cells assessed as reduction in cell viability measured after 48 hrs by XTT assay; type: functional, cell-based
Outline: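 HeLa (DMEM, 10% FBS, 37 °C, 5% CO2) seeded 1500 cells/well, treated 24 h later at 0.1–5 µM for 24 and 48 h; DMSO vehicle as control. XTT reagent 4 h at 37 °C, absorbance at 490 nm; IC50 calculated from viability; more than three independent experiments, each in triplicate.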

CCRF-CEM [30] = test: Antiproliferative activity against human CCRF-CEM cells assessed as inhibition of cell proliferation measured after 96 hrs by MTT assay; type: functional, cell-based
CCRF-CEM [31] = test: Antiproliferative activity against human CCRF-CEM cells assessed as inhibition of cell growth at 10 uM measured after 24 to 48 hrs by XTT assay; type: functional; conditions: time 24-48 hrs, read-out: GI; outline: as §4
[32] = read-out: LC50 (the source's name)

## Cc1ccc(/C=C(\C#N)n2nnc3cc(F)c(F)cc32)cc1
HeLa [1]
  Activity: 3%
HeLa [2]
  Activity: 50%
HeLa [3]
  Activity: 54%
HeLa [4]
  Activity: 20%
A704
  Activity: Active
[5]
  Activity: >=90%
[6]
  GI50: 1.16 µM
  LC50: > 100 µM
  TGI: ≥ 5.39 µM
A549
  Activity: Active
[7]
  GI50: 1.47 µM
  TGI: ≥ 6.08 µM
[7]; [32]
  CC50: ≥ 33.8 µM
Sus scrofa [8]
  Activity: Active
HeLa [9]
  Activity: 9%
HeLa [10]
  Activity: 14%
[11]
  GI50: 0.391 µM
  TGI: ≥ 0.871 µM
  CC50: > 100 µM
[12]
  GI50: 0.421 µM
  TGI: 1.53 µM
[12]; [32]
  CC50: ≥ 5.8 µM
Tubulin (Homo sapiens) [13]
  Activity: Active
HeLa [14]
  Activity: 10%
HeLa [15]
  Activity: 66%
[16]
  GI50: 1.48 µM
  TGI: 2.94 µM
  CC50: ≥ 5.83 µM
A498
  Activity: Active
HeLa [17]
  Activity: Active
HeLa [18]
  Activity: 87%
[19]
  GI50: 0.291 µM
  TGI: 1.12 µM
  CC50: ≥ 6.78 µM
HeLa [20]
  Activity: 7%
[21]
  GI50: 3.32 µM
  TGI: 15.6 µM
[21]; [32]
  CC50: 66.2 µM
Tubulin (Homo sapiens) [22]
  fold change (FC): 3
[23]
  GI50: 0.36 µM
  TGI: ≥ 100 µM
  CC50: ≥ 7.67 µM
NCI-H522
  inhibition of growth: 93%
HT1197
  Activity: Active
Sus scrofa [24]
  inhibition: Active
[25]
  GI50: ≤ 0.1 µM
  TGI: ≤ 1 µM
[25]; [32]
  CC50: ≤ 1 µM
HeLa [26]
  Activity: 41%
HeLa [27]
  Activity: 39%
[28]
  GI50: 1.77 µM
  TGI: 7.41 µM
[28]; [32]
  CC50: ≥ 36.7 µM
U-251
  Activity: >=90%
HeLa [29]
  IC50: 3.2 µM

## COc1ccc(/C=C(\C#N)n2nnc3ccccc32)cc1
CCRF-CEM [30]
  IC50: 0.2 µM

## N#C/C(=C\c1cccc2cnccc12)n1nnc2ccccc21
[6]
  GI50: 0.557 µM
  LC50: > 100 µM
  TGI: ≥ 2.84 µM
CCRF-CEM [31]
  inhibition of growth at 10 µM: 100%
[11]
  GI50: 0.253 µM
  TGI: ≥ 24.3 µM
  CC50: > 100 µM
[16]
  GI50: 0.184 µM
  TGI: ≥ 3.61 µM
  CC50: > 100 µM
[19]
  GI50: 0.532 µM
  TGI: ≥ 5.13 µM
  CC50: > 100 µM
[23]
  GI50: 2.04 µM
  TGI: > 100 µM
  CC50: > 100 µM
